In article PMC9989852 (Food and chemical toxicology : an international journal …, 2022):
Where “and” joins values, the source holds several entries; their conditions need not be identical. Equal entries are not always repeated.

Experiments:
ear pinna [1] = experiment: Skin; assay type: in vivo, B6C3F1 mice; details: dermal, 28 days
Outline: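 Female B6C3F1 mice (5/group) received 25 μl/ear daily to the dorsal ears in acetone. About 24 h after the last dose, tissues went into RPMI: both auricular dLNs, half spleen and one ear pinna. Single-cell suspensions were acquired on an LSR II, with populations gated per supplemental strategy and FMO gating controls. Results are mean ± SE, n=5, by one-way ANOVA.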

ear pinna [2] = experiment: Ear; assay type: in vivo, B6C3F1 mice; details: dermal, 28 days, mice affected of 5
Outline: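 Female B6C3F1 mice (5/group) received 25 μl/ear on the dorsal ear surfaces daily, with acetone as vehicle. Tissues were formalin-fixed about 24 h after the last dose: liver remainder, half spleen, right kidney and half ear pinna. Sections were paraffin-embedded, cut at 5 μm and stained with H&E. A veterinary pathologist read them per STP guideline and graded 1 (minimal) to 5 (severe) by extent.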

B6C3F1 mice = experiment: Serum chemistries after 28-day dermal exposure; assay type: in vivo; details: 5%, 28 days
Outline: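 Female B6C3F1 mice received daily dorsal ear application (25 μl/ear, acetone vehicle). About 24 h after the last dose, blood was taken by cardiac puncture. Serum was separated by centrifugation and stored at −20 °C. ALKP, BUN, glucose and cholesterol were read on a Catalyst DX analyzer. Data are mean ± SE of 4–5 mice, ANOVA with Dunnett's; ALKP was also tested by linear regression (p < 0.05).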

liver (caudate) = experiment: Liver gene expression; assay type: in vivo, B6C3F1 mice; details: dermal, 28 days
Outline: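 Dosing was daily topical to both dorsal ears (25 μl/ear, acetone vehicle) in female B6C3F1 mice. Liver caudate lobe or half ear pinna was stored in RNAlater and homogenized in RLT buffer. RNA was isolated on RNeasy columns with DNase, and 1–2 μg was reverse-transcribed. TaqMan real-time PCR was read as 2−ΔΔCT vs vehicle, normalized to β-actin. Statistics: ANOVA/Dunnett's, or Kruskal-Wallis/Dunn's for unequal variance.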

Structure (SMILES): O=C(O)C(F)(F)C(F)(F)C(F)(F)C(F)(F)C(F)(F)F [PFHxA, perfluorohexanoic acid]
- Ear CD4^+ cell number (ear pinna [1]; 1.25%): 2.40 ± 0.36 × 10^3
- Ear CD4^+ frequency (ear pinna [1]; 1.25%): 3.34 ± 0.09%
- Ear CD8^+ cell number (ear pinna [1]; 1.25%): 3.38 ± 2.57 × 10^2
- Ear CD8^+ frequency (ear pinna [1]; 1.25%): 0.48 ± 0.37%
- Ear CD45^+ cell number (ear pinna [1]; 1.25%): 7.21 ± 1.13 × 10^4
- Ear CD45^+ frequency (ear pinna [1]; 1.25%): 8.51 ± 0.85%
- Ear CD lib- F4/80+ DCs cell number (ear pinna [1]; 1.25%): 5.74 ± 0.72 × 10^2
- Ear CDllb + F4/80+ DCs cell number (ear pinna [1]; 1.25%): 22.30 ± 3.03 × 10^2
- Ear CDllb- F4/80+ DCs frequency (ear pinna [1]; 1.25%): 0.87 ± 0.14%
- Ear CDllb- F4/80-DCs cell number (ear pinna [1]; 1.25%): 1.47 ± 0.24 × 10^3
- Ear CDllb- F4/80-DCs frequency (ear pinna [1]; 1.25%): 2.05 ± 0.05 %
- Ear Dendritic Cells cell number (ear pinna [1]; 1.25%): 4.99 ± 0.68 × 10^3
- Ear Dendritic Cells frequency (ear pinna [1]; 1.25%): 7.09 ± 0.33%
- Ear Eosinophils cell number (ear pinna [1]; 1.25%): 2.77 ± 0.56 × 10^3
- Ear Eosinophils frequency (ear pinna [1]; 1.25%): 3.82 ± 0.34%
- Ear NK cell number (ear pinna [1]; 1.25%): 4.76 ± 0.96 × 10^2
- Ear NK frequency (ear pinna [1]; 1.25%): 0.66 ± 0.07%
- Ear Neutrophils cell number (ear pinna [1]; 1.25%): 1.18 ± 0.22 × 10^2
- Ear Neutrophils frequency (ear pinna [1]; 1.25%): 0.17 ± 0.02%
- Ear Total Cellularity (ear pinna [1]; 1.25%): 0.83 ± 0.09 × 10^6
- Ear CD4^+ cell number (ear pinna [1]; 2.5%): 5.01 ± 0.60 × 10^3
- Ear CD4^+ frequency (ear pinna [1]; 2.5%): 5.05 ± 0.25 %
- Ear CD8^+ cell number (ear pinna [1]; 2.5%): 1.91 ± 0.23 × 10^2
- Ear CD8^+ frequency (ear pinna [1]; 2.5%): 0.19 ± 0.02%
- Ear CD45^+ cell number (ear pinna [1]; 2.5%): 9.82 ± 0.79 × 10^4
- Ear CD45^+ frequency (ear pinna [1]; 2.5%): 10.91 ± 1.00 %
- Ear CD lib- F4/80+ DCs cell number (ear pinna [1]; 2.5%): 6.58 ± 0.67 × 10^2
- Ear CDllb + F4/80+ DCs cell number (ear pinna [1]; 2.5%): 35.80 ± 2.66 × 10^2
- Ear CDllb- F4/80+ DCs frequency (ear pinna [1]; 2.5%): 0.67 ± 0.05%
- Ear CDllb- F4/80-DCs cell number (ear pinna [1]; 2.5%): 2.82 ± 0.24 × 10^3
- Ear CDllb- F4/80-DCs frequency (ear pinna [1]; 2.5%): 2.89 ± 0.19%
- Ear Dendritic Cells cell number (ear pinna [1]; 2.5%): 9.09 ± 0.72 × 10^3
- Ear Dendritic Cells frequency (ear pinna [1]; 2.5%): 9.30 ± 0.47%
- Ear Eosinophils frequency (ear pinna [1]; 2.5%): 7.59 ± 0.65 %
- Ear NK cell number (ear pinna [1]; 2.5%): 6.45 ± 0.60 × 10^2
- Ear NK frequency (ear pinna [1]; 2.5%): 0.66 ± 0.04%
- Ear Neutrophils cell number (ear pinna [1]; 2.5%): 4.94 ± 1.24 × 10^2
- Ear Neutrophils frequency (ear pinna [1]; 2.5%): 0.51 ± 0.13%
- Ear Total Cellularity (ear pinna [1]; 2.5%): 0.91 ± 0.05 × 10^6
- Ear CD4^+ cell number (ear pinna [1]; 5%): 6.11 ± 1.17 × 10^3
- Ear CD4^+ frequency (ear pinna [1]; 5%): 5.29 ± 0.32 %
- Ear CD8^+ cell number (ear pinna [1]; 5%): 2.15 ± 0.46 × 10^2
- Ear CD8^+ frequency (ear pinna [1]; 5%): 0.20 ± 0.04%
- Ear CD45^+ cell number (ear pinna [1]; 5%): 11.50 ± 2.03 × 10^4
- Ear CD45^+ frequency (ear pinna [1]; 5%): 11.22 ± 1.00 %
- Ear CD lib- F4/80+ DCs cell number (ear pinna [1]; 5%): 4.22 ± 0.49 × 10^2
- Ear CDllb + F4/80+ DCs cell number (ear pinna [1]; 5%): 48.30 ± 7.74 × 10^2
- Ear CDllb- F4/80+ DCs frequency (ear pinna [1]; 5%): 0.39 ± 0.03 %
- Ear CDllb- F4/80-DCs cell number (ear pinna [1]; 5%): 2.90 ± 0.54 × 10^3
- Ear CDllb- F4/80-DCs frequency (ear pinna [1]; 5%): 2.51 ± 0.14%
- Ear Dendritic Cells cell number (ear pinna [1]; 5%): 10.10 ± 1.77 × 10^3
- Ear Dendritic Cells frequency (ear pinna [1]; 5%): 8.88 ± 0.39%
- Ear Eosinophils cell number (ear pinna [1]; 5%): 9.87 ± 1.78 × 10^3
- Ear Eosinophils frequency (ear pinna [1]; 5%): 8.60 ± 0.38 %
- Ear NK cell number (ear pinna [1]; 5%): 9.94 ± 2.21 × 10^2
- Ear NK frequency (ear pinna [1]; 5%): 0.85 ± 0.09 %
- Ear Neutrophils frequency (ear pinna [1]; 5%): 1.13 ± 0.23 %
- Ear Total Cellularity (ear pinna [1]; 5%): 0.99 ± 0.11 × 10^6
- Ear: Degeneration/regeneration, cartilage, focal, Mild (incidence) (ear pinna [2]; 1.25%): 0
- Ear: Fibrosis, dermis, focal, Minimal (incidence) (ear pinna [2]; 1.25%): 0
- Ear: Hyperkeratosis, epidermis, focal, Mild (incidence) (ear pinna [2]; 1.25%): 0
- Ear: Hyperkeratosis, epidermis, focal, Minimal (incidence) (ear pinna [2]; 1.25%): 1
- Ear: Hyperplasia, epidermis, focal, Mild (incidence) (ear pinna [2]; 1.25%): 0
- Ear: Hyperplasia, epidermis, focal, Minimal (incidence) (ear pinna [2]; 1.25%): 5/5 and 5
- Ear: Inflammation, mixed cell, dermis, Minimal (incidence) (ear pinna [2]; 1.25%): 0
- Ear: Inflammation, mononuclear cell, dermis, Minimal (incidence) (ear pinna [2]; 1.25%): 0
- Ear: Necrosis, epidermis, multifocal, Minimal (incidence) (ear pinna [2]; 1.25%): 0
- Ear: Degeneration/regeneration, cartilage, focal, Mild (incidence) (ear pinna [2]; 2.5%): 0
- Ear: Fibrosis, dermis, focal, Minimal (incidence) (ear pinna [2]; 2.5%): 0
- Ear: Hyperkeratosis, epidermis, focal, Mild (incidence) (ear pinna [2]; 2.5%): 0
- Ear: Hyperkeratosis, epidermis, focal, Minimal (incidence) (ear pinna [2]; 2.5%): 4/5 and 4
- Ear: Hyperplasia, epidermis, focal, Mild (incidence) (ear pinna [2]; 2.5%): 0
- Ear: Hyperplasia, epidermis, focal, Minimal (incidence) (ear pinna [2]; 2.5%): 5/5 and 5
- Ear: Inflammation, mixed cell, dermis, Minimal (incidence) (ear pinna [2]; 2.5%): 0
- Ear: Inflammation, mononuclear cell, dermis, Minimal (incidence) (ear pinna [2]; 2.5%): 0
- Ear: Necrosis, epidermis, multifocal, Minimal (incidence) (ear pinna [2]; 2.5%): 0
- Ear: Degeneration/regeneration, cartilage, focal, Mild (incidence) (ear pinna [2]; 5%): 1
- Ear: Fibrosis, dermis, focal, Minimal (incidence) (ear pinna [2]; 5%): 5/5 and 5
- Ear: Hyperkeratosis, epidermis, focal, Mild (incidence) (ear pinna [2]; 5%): 3/5 and 3
- Ear: Hyperkeratosis, epidermis, focal, Minimal (incidence) (ear pinna [2]; 5%): 2/5 and 2
- Ear: Hyperplasia, epidermis, focal, Mild (incidence) (ear pinna [2]; 5%): 4/5 and 4
- Ear: Hyperplasia, epidermis, focal, Minimal (incidence) (ear pinna [2]; 5%): 1
- Ear: Inflammation, mixed cell, dermis, Minimal (incidence) (ear pinna [2]; 5%): 4/5 and 4
- Ear: Inflammation, mononuclear cell, dermis, Minimal (incidence) (ear pinna [2]; 5%): 0
- Ear: Necrosis, epidermis, multifocal, Minimal (incidence) (ear pinna [2]; 5%): 0
- serum glucose, increase compared to vehicle control (B6C3F1 mice): 27%
- liver Pparδ expression (liver (caudate); 1.25%): decreasing
- liver Acox1 gene expression (liver (caudate); 2.5%): increase
- liver Fabp1 gene expression (liver (caudate); 2.5%): increased
- liver Pparδ expression (liver (caudate); 2.5%): decreasing
- liver Cd36 gene expression, increase (liver (caudate); 5%): 4.6 fold
- liver Ehhadh gene expression, increase (liver (caudate); 5%): 4.8 fold
- liver Pparδ expression (liver (caudate); 5%): decreasing
